These results are taken from ChEMBL document CHEMBL3244088, “Antitumor agents 32. Synthesis and antitumor activity of cyclopentenone derivatives related to helenalin” (1978).

Values after ≈ are worked out from the molar mass of the structure shown. Where only a bound is given, the exact number is not on record here.

The T/C is the ratio of treated to control.

What all share (type): functional
Assay [1] relates to W256. Kind of assay: Antitumor activity against […] allografted in Sprague-Dawley rat assessed as increase in survival rate at 2.5 mg/kg/day, ip relative to control. The following applies: route intraperitoneal. The method in brief:
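Walker 256 ascites carcinosarcoma: 10^6 tumor cells implanted ip into male Sprague-Dawley rats (~80 g), with daily ip dosing of compounds. Result expressed as T/C; a T/C ≥ 125% counts as active. Melphalan was the positive standard. Animal numbers per group were recorded for each test.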

Assay [2] is described as follows: Cytotoxicity against human Hep2 cells assessed a growth inhibition by rapid microtiter technique. The following applies: HEp-2, read-out: ED50 (the source's name). The method in brief:
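Human laryngeal epidermoid carcinoma H.Ep.-2 cells run in a rapid microtiter cytotoxicity assay. ED50 is calculated as the dose that inhibits net cell growth to 50% of control growth. Compounds with ED50 ≤ 4 µg/mL are scored active.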

For assay [3], the system named is P388. The experiment in a line: Antitumor activity against mouse P388 cells allografted in DBA/2 mouse assessed as increase in survival rate at 16.8 mg/kg/day, ip administered for 2 weeks relative to control. The following applies: route intraperitoneal.
Assay [4] deals with P388. The experiment in a line: Antitumor activity against mouse P388 cells allografted in DBA/2 mouse assessed as increase in survival rate at 5 mg/kg/day, ip administered for 2 weeks relative to control. The following applies: route intraperitoneal.
For assay [5], the system named is W256. The experiment in a line: Antitumor activity against […] allografted in Sprague-Dawley rat assessed as increase in survival rate at 1.25 mg/kg/day, ip relative to control. The following applies: route intraperitoneal.
For assay [6], the system named is P388. Kind of assay: Antitumor activity against mouse P388 cells allografted in DBA/2 mouse assessed as increase in survival rate at 25 mg/kg/day, ip administered for 2 weeks relative to control. The following applies: route intraperitoneal.
The subject of assay [7] is P388. Kind of assay: Antitumor activity against mouse P388 cells allografted in DBA/2 mouse assessed as increase in survival rate at 4 mg/kg/day, ip administered for 2 weeks relative to control. The following applies: route intraperitoneal.

In the case of `C=C1C(=O)O[C@@H]2C[C@@H](C)[C@@H]3C=CC(=O)[C@@]3(C)[C@@H](O)[C@H]12` [HELENALIN], the T/C is on record as 316% in assay [1] and 127% in assay [3]. Also, in assay [2], the EC50 was 0.08 µg/mL (≈ 0.305 µM).

Take `CCOC(=O)/C=C/c1ccccc1` [ETHYL CINNAMATE]: in assay [2], the EC50 is above 50 µg/mL.

In the case of `COc1cc(C(=O)OCC2(C)CC=CC2=O)cc(OC)c1OC` (stereo not drawn), the T/C in assay [4] was determined as 140%; in assay [5], 223%. In addition, the EC50 in assay [2] turned out to be 3.6 µg/mL (≈ 11.2 µM).

Regarding `O=c1[nH]cc(F)c(=O)[nH]1` [FLUOROURACIL], in assay [6], the T/C is reported as 186%.

With `CC1(COC(=O)/C=C/c2ccccc2)CC=CC1=O` (stereo not drawn), the values for the T/C in assay [7] and in assay [1] were 131% and 136%, respectively. Further, the EC50 in assay [2] came out at 3.5 µg/mL (≈ 13.7 µM).

Regarding `CC(=O)OCC1(C)CC=CC1=O` (stereo not drawn), the T/C in assay [4] and in assay [1] was 105% throughout. Also, the EC50 in assay [2] was determined as 18.3 µg/mL (≈ 109 µM).

`CCOC(=O)C1(C)CC=CC1=O` (stereo not drawn): the T/C in assay [4] and in assay [1] was 103% throughout. For the same compound, in assay [2], the EC50 amounted to 17.2 µg/mL (≈ 102 µM).

For the compound `CC1(CO)CC=CC1=O` (stereo not drawn), the figures for the T/C in assay [4] and in assay [1] were 105% and 100%, respectively. Besides, the EC50 in assay [2] was determined as 15.8 µg/mL (≈ 125 µM).

On to `O=C1C=CCC1`, for which the figures for the T/C in assay [4] and in assay [1] were 121% and 188%, respectively. Moreover, the EC50 in assay [2] is above 50 µg/mL.

Take `CC1(COC(=O)CCCCCCCCC(=O)OCC2(C)CC=CC2=O)CC=CC1=O` (stereo not drawn): the values for the T/C in assay [7] and in assay [1] were 109% and 108%, respectively. Besides, the EC50 in assay [2] stood at 14.6 µg/mL (≈ 34.9 µM).

Take `N[C@@H](Cc1ccc(N(CCCl)CCCl)cc1)C(=O)O` [MELPHALAN]: the results for the T/C in assay [1] and in assay [6] were 317% and 168%, respectively.
